Hits are enriched below; roughly 1.5% of the tested compounds scored in any of these assays.
Runt-SMMHC FRET: blocks binding of human RUNX1 Runt domain to CBFb-SMMHC | Q01196+Q13951 | Cerulean-Runt/Venus-CBFb-SMMHC FRET ratio 530/480, 1 h | inhibition, % at 20 µM | 220,000 compounds, 0.74% hits | AID 1434;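 active means mean inhibition across duplicate retests at 20 µM reaching about 50%, limit read from the data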;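 further: inhibitors lower the FRET ratio by blocking Runt binding to CBFb-SMMHC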
Target sequence (Q01196 whole entry, looked up, the tested form may be a part): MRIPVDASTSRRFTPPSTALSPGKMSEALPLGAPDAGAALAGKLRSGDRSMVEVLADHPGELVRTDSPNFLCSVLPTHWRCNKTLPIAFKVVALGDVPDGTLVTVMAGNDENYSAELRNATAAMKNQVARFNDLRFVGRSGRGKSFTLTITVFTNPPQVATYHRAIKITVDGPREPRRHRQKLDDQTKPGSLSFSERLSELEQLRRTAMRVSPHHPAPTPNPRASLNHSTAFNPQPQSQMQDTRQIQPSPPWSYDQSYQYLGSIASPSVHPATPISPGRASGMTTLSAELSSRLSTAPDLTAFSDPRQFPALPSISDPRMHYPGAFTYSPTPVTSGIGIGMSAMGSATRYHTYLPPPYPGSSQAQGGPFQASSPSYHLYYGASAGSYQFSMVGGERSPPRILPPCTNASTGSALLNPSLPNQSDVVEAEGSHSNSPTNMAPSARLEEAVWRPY
Target sequence (Q13951 whole entry, looked up, the tested form may be a part): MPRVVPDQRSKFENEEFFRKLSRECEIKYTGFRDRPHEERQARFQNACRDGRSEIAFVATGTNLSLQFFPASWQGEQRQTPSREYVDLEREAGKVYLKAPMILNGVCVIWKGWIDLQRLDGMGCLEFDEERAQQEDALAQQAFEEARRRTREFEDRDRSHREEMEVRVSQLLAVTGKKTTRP
RanGTP-Imp inh: inhibitors of RanGTP-importin-beta interaction, primary screen, biochemical, FRET, CFP-Ran, YFP-importin-beta, homogeneous; cell-free CFP-Ran/YFP-importin-beta FRET ratio; inhibition, % (test concentration not listed); AID 2216; 300,000 compounds, 1.1% hits;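 active means more than half of the replicate wells show a fall in the fluorescence ratio signal beyond about 16%, limit read from the data, passing the limit was not always enough; inconclusive means exactly half of the replicate wells pass the set limit; inactive means fewer than half of replicates pass the limit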
Hck Nef HTS: inhibitors of human Hck kinase activated by Nef | 220,000 compounds, 0.68% hits | Recombinant Hck-YEEI plus Nef, Z-Lyte FRET kinase assay | inhibition, % at 20 µM | P08631;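 active means Hck-Nef kinase inhibition above about 50%, limit read from the data; inactive means inhibition below that limit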
CaV13 ICDI inh: Disruptors of the CACNA1D IQ motif to Ca2+-dependent inactivation inhibitor domain association, primary screening, Förster resonance energy transfer in intact living …; HEK cells, CFP/YFP FRET ICDI-IQ, plate reader, 10 min; percent FRET-ratio fall versus neutral wells; inhibition, % at 12.3 µM; 340,000 compounds, 0.098% hits; AID 743397;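 active means mean replicate inhibition of at least 30% and at least 1% of replicates passing that level; inconclusive means only one of the two criteria is met; inactive means neither criterion is met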
Runt-CBFb FRET: blocks binding of human RUNX1 Runt domain to CBFb; 220,000 compounds, 0.46% hits; inhibition, % at 20 µM; Cerulean-Runt/Venus-CBFb FRET ratio 530/480, 1 h; Q01196+Q13951;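 active means inhibition over about 50% at 20 µM in the single-dose screen, limit read from the data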
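Measured by: fluorescence energy transfer, 422 nm excitation, 530/480 nm emission; Assay system: Cerulean-Runt domain; Medium: Tris pH 7.5 buffer with BSA; Measure: loss of energy transfer signal; Controls: 5 µM unlabeled CBFb as full-inhibition high control; Incubation: protein complex preformed 1 h, compound exposure 1 h, room temperature, dark.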
Of the large screens only hits and unclear results are named; the others gave an inactive call.

O=C(NCc1ccc(F)cc1)C1CCCN1C(=O)Nc1cccc(F)c1 (stereo unspecified)	CaV13 ICDI inh 63.7 (no result: Runt-SMMHC FRET, Hck Nef HTS, Runt-CBFb FRET)
CCc1ccc2nc(NC(=O)Cn3cnc4ccccc4c3=O)sc2c1	Hck Nef HTS 55
CCOC(=O)c1cc2c(=O)n3cccc(C)c3nc2n(CCOC)c1=NC(=O)c1ccncc1	none (no result: Runt-SMMHC FRET, RanGTP-Imp inh, CaV13 ICDI inh, Runt-CBFb FRET)
O=c1cc(-c2ccccc2)c2cc(Cl)c(O)c(CN3CCOCC3)c2o1	none
CCCCCCc1cc2cc(C(=O)Nc3cccc(OC)c3)c(=O)oc2cc1O	Runt-SMMHC FRET 63, RanGTP-Imp inh 156, Hck Nef HTS 53, Runt-CBFb FRET 143
CCCC1=C(C(=O)OCC)C(c2ccco2)n2ncnc2N1 (stereo unspecified)	none
CCCn1c(CCC(=O)O)ccc1-c1cccs1	RanGTP-Imp inh inconclusive (no result: CaV13 ICDI inh)
COCCCNC(=S)NCCCNc1nc2cc(C)cc(C)c2cc1C#N	Runt-SMMHC FRET 66
COCCCNC(=S)N1CCCN(c2nc3c(C)c(C)ccc3cc2C#N)CC1	RanGTP-Imp inh 43 (no result: Runt-SMMHC FRET, Runt-CBFb FRET)
N=c1oc2cc(O)ccc2cc1C(=O)Nc1ccc(F)cc1	RanGTP-Imp inh 171 (no result: Runt-SMMHC FRET, Hck Nef HTS, Runt-CBFb FRET)
N=c1c(C(=O)NC2CCCC2)cc2c(=O)n3ccccc3nc2n1CC1CCCO1 (stereo unspecified)	RanGTP-Imp inh 173.7 (no result: Runt-SMMHC FRET, Hck Nef HTS, Runt-CBFb FRET)
Cc1ccc2nc3c(cc(C(=O)NCc4ccccc4)c(=N)n3CCCn3ccnc3)c(=O)n2c1	CaV13 ICDI inh active (no result: Runt-SMMHC FRET, RanGTP-Imp inh, Hck Nef HTS, Runt-CBFb FRET)
N#Cc1c(=O)c2nc(NCCCO)ncc2n2c(=O)c3ccccc3[nH]c12	none
CCOCCCn1c(=NC(=O)c2cccnc2)c(C(=O)OCC)cc2c(=O)n3ccccc3nc21	RanGTP-Imp inh 119, Runt-CBFb FRET 65
O=C(COC(=O)c1cc(S(=O)(=O)N2CCCCC2)ccc1N1CCOCC1)c1ccccc1Cl	CaV13 ICDI inh 64 (no result: Runt-SMMHC FRET, RanGTP-Imp inh, Hck Nef HTS, Runt-CBFb FRET)
Cc1cccc2cc(C#N)c(N3CCOCC3)nc12	none (no result: Runt-SMMHC FRET, Hck Nef HTS, Runt-CBFb FRET)
Cc1ccc(C(=O)N/C(=C\c2ccc(Br)cc2)c2nc(=S)[nH][nH]2)cc1	RanGTP-Imp inh 28
CC(C)(C)CC(C)(C)NC(=S)Nc1ccc2nc(-c3ccccn3)c(-c3ccccn3)nc2c1	none
C=CCNC(=O)c1cc2c(=O)n3cc(C)ccc3nc2nc1NCC1CCCO1 (stereo unspecified)	Runt-SMMHC FRET 60, RanGTP-Imp inh 179, Hck Nef HTS 179 (no result: CaV13 ICDI inh)
Cc1ccc2c(CN3CCN(CCO)CC3)cc(=O)oc2c1C	none
Cc1cc(-c2nn(-c3ccccc3)cc2/C=C2\SC(N)=NC2=O)ccc1OC(C)C	none
CN(C)C(=O)CSc1nc2ccc(C(=O)c3ccccc3)cc2[nH]1	CaV13 ICDI inh 62 (no result: Runt-SMMHC FRET, Hck Nef HTS, Runt-CBFb FRET)
COc1cc(OC)cc(C(=O)Nc2ccc(S(=O)(=O)Nc3cc(C)nc(C)n3)cc2)c1	none
O=C(C1CCCCN1S(=O)(=O)c1ccccc1)N1CCCCC1 (stereo unspecified)	none
CC1(C)CC(=O)C2=C(C1)N(CCN1CCOCC1)C1=C(C(=O)CC(C)(C)C1)C2c1ccc(Cl)cc1	Runt-SMMHC FRET 88, RanGTP-Imp inh 127, Runt-CBFb FRET 77
O=C(O)c1cccc(Nc2nc(-c3cc4ccccc4oc3=O)cs2)c1	CaV13 ICDI inh 77 (no result: Runt-SMMHC FRET, Hck Nef HTS, Runt-CBFb FRET)
CCn1c(=O)n(CC(=O)Nc2cc(OC)ccc2OC)c(=O)c2ccccc21	none (no result: CaV13 ICDI inh)
O=C(CN(C(=O)CNS(=O)(=O)c1ccccc1)C1CCCC1)NCc1ccco1	none (no result: Hck Nef HTS, CaV13 ICDI inh)
COc1ccc2oc(=O)c(C(=O)Nc3ccccc3O)cc2c1	none
Nc1ccc2c(c1)OCCOCCOCCOCCOCCO2	none
O=[N+]([O-])c1ccc(O)c(Nc2ncnc3ccccc23)c1	none
CCn1cc(C(=O)NCCCO)c(=O)c2cc(F)c(N3CCN(C)CC3)cc21	none (no result: Runt-SMMHC FRET, Hck Nef HTS, Runt-CBFb FRET)
Cc1cc(=O)oc2c(CN3CC(C)OC(C)C3)c(O)c(Cl)cc12 (stereo unspecified)	Runt-SMMHC FRET 136, RanGTP-Imp inh 34, Hck Nef HTS active, Runt-CBFb FRET 108
CCCOc1ccccc1/C=C1\SC(N)=NC1=O	CaV13 ICDI inh 44 (no result: Runt-SMMHC FRET, Hck Nef HTS, Runt-CBFb FRET)
Cc1cccc(C)c1NC(=O)C1=C(O)c2sccc2N(C)S1(=O)=O	Runt-SMMHC FRET 59, RanGTP-Imp inh 46
COCCCn1c(CCC(=O)O)ccc1-c1cccs1	Runt-SMMHC FRET 126, RanGTP-Imp inh 55
CCN(Cc1ccccc1)S(=O)(=O)c1cc(C(=O)c2c(N)n(C)c(=O)n(C)c2=O)ccc1OC	none
Cc1ccc(N2C(=O)CC(Sc3nc(-c4ccccc4)c4cc(Cl)ccc4n3)C2=O)c(C)c1 (stereo unspecified)	none
O=C(CN1CCN(Cc2ccccc2)CC1)NCCc1ccccc1	none (no result: Runt-SMMHC FRET, Hck Nef HTS, Runt-CBFb FRET)
O=C(NCC(=O)N(Cc1ccco1)C(C(=O)NC1CCCCC1)c1cccnc1)c1cccs1 (stereo unspecified)	none (no result: CaV13 ICDI inh)
CC(=O)c1ccc(/C=C/c2nc3ccccc3n2C)o1	Runt-SMMHC FRET 81
COc1ccc(-c2ccc(CCC(=O)O)n2CC2CCCO2)cc1 (stereo unspecified)	Runt-SMMHC FRET 75, RanGTP-Imp inh inconclusive
COc1ccccc1-c1c(C#N)c(N)nc2c1CCc1ccccc1-2	RanGTP-Imp inh 20
N#CC1=C(N)Oc2n[nH]c(-c3ccc(F)cc3)c2C1c1cccnc1 (stereo unspecified)	none (no result: CaV13 ICDI inh)
Cc1ccc2nc3c(cc(C(=O)NCC4CCCO4)c(=N)n3CC3CCCO3)c(=O)n2c1 (stereo unspecified)	RanGTP-Imp inh 174.9 (no result: Runt-SMMHC FRET, Hck Nef HTS, CaV13 ICDI inh, Runt-CBFb FRET)
CCOC(=O)c1cc2c(=O)n3cccc(C)c3nc2n(CCCOC)c1=NC(=O)c1cccnc1	RanGTP-Imp inh 129, Runt-CBFb FRET 110 (no result: CaV13 ICDI inh)
Cc1ccc(S(=O)(=O)N/N=C/c2ccc(O)c(O)c2)cc1[N+](=O)[O-]	none
CCN(CC)CCCN1C(=O)C(=O)/C(=C(/O)c2ccc(C)cc2)C1c1ccccn1 (stereo unspecified)	none
Cc1cccn2c(=O)c3cc(C(=O)NCC4CCCO4)n(C)c3nc12 (stereo unspecified)	none (no result: Runt-SMMHC FRET, RanGTP-Imp inh, CaV13 ICDI inh, Runt-CBFb FRET)
Nc1cccc2c1C(=O)N(CCOc1ccc(F)cc1)C2=O	RanGTP-Imp inh 26.3 (no result: Runt-SMMHC FRET, Hck Nef HTS, Runt-CBFb FRET)
CCCn1c(Cc2ccccc2)n[nH]c1=S	none (no result: CaV13 ICDI inh)
S=c1[nH]nc(-c2ccccn2)n1/N=C/c1ccc(-c2ccccc2Cl)o1	Hck Nef HTS 76
O=C(O)c1ccc(N/N=C/c2ccncc2)cc1	none (no result: Runt-SMMHC FRET, Hck Nef HTS, Runt-CBFb FRET)
